# Measurements pooled from the literature.
# Compare with care: the assays were run in different laboratories.
SMILES,host,sample,route,dose,setting,quantity,value
C[C@@H]1COCCN1c1cc(=O)n2c(n1)N(Cc1cncc(Cl)c1)[C@H](C(F)(F)F)CC2,C57BL/6 mouse,plasma,intraperitoneal,10 mg/kg,single dose,AUC(0-inf),3.28 µg·h/mL
Cc1nc2ccc(OCc3ccc(C(F)(F)F)cc3)cc2[nH]1,male BALB/c mouse,plasma,oral,10 mg/kg,,AUC(0-inf),13.2 µg·h/mL
CC(C)[C@@H](CS(=O)(=O)C(C)C)N1C(=O)[C@@](C)(CC(=O)O)C[C@H](c2cccc(Cl)c2)[C@H]1c1ccc(Cl)cc1,FVB mouse,brain,oral,20 mg/kg,single dose,AUC(0-inf),0.0363 µg·h/mL
Cc1ccc(CCC(=O)Nc2nnc(S(N)(=O)=O)s2)cc1,male BALB/c mouse,plasma,oral,20 mg/kg,,AUC,12.5 µM·h
NCc1cc2c(cc1F)C(=O)N(C1CCC(=O)NC1=O)C2 (centres unmarked),male CD-1 mouse,plasma,oral,10 mg/kg,,AUC(0-inf),0.263 µg·h/mL
OCc1nc2ccc(NCc3ccc(C(F)(F)F)cc3)cc2[nH]1,male BALB/c mouse,plasma,oral,10 mg/kg,,AUC(0-inf),2.73 µg·h/mL
COCC(=O)N1CCc2[nH]c3c(Cl)c(Cl)ccc3c2[C@@H]1C,C57BL/6 mouse,blood,oral,20 mg/kg,,AUC(0-inf),8.24 µM·h
CCOC(=O)C1=C(CN2CCC[C@@H]2C(=O)Nc2ccc(B(O)O)cc2)NC(c2nccs2)=N[C@H]1c1ccc(F)cc1Br,CD-1 mouse,plasma,intravenous,2 mg/kg,,AUC(0-inf),0.723 µg·h/mL
O=C1CCC(N2Cc3cc(CO)c(F)cc3C2=O)C(=O)N1 (centres unmarked),male CD-1 mouse,plasma,intravenous,1 mg/kg,,AUC(0-inf),0.316 µg·h/mL
CCOC(=O)c1c(NC(=O)CNC(C)C)sc2c1CCCCC2,male mouse,plasma,intraperitoneal,5 mg/kg,single dose,AUC(0-inf),0.311 µg·h/mL
O=C1CCC(N2Cc3cc(C4CCN(Cc5ccccc5)CC4)ccc3C2=O)C(=O)N1 (centres unmarked),male CD-1 mouse,plasma,oral,3 mg/kg,,AUC(0-inf),0.603 µg·h/mL
COc1cccc2c(N3CCC(CCP(=O)(O)O)CC3)ncnc12,female C57BL/6 mouse,brain,subcutaneous,50 mg/kg,,AUC(0-inf),0.751 µg·h/mL
NCc1ccc(-c2nn(Cc3ccccc3)c3ccccc23)o1,male CD-1 mouse,plasma,intravenous,5 mg/kg,,AUC(0-t),1.31 µg·h/mL
CN(C)C(=O)c1cc2cnc(Nc3ccc(-c4ccc5c(=O)cc(N6CCOCC6)oc5c4)cc3)nc2n1C1CCCC1.Cl,BALB/c mouse,plasma,intravenous,2 mg/kg,,AUC(0-inf),2.79 µg·h/mL
